Data as given in ChEMBL document CHEMBL6127097, “Structure-Guided Discovery of cis-Hexahydro-pyrido-oxazinones as Reversible, Drug-like Monoacylglycerol Lipase Inhibitors” (J Med Chem, 2024).
Values after ≈ are worked out from the molar mass of the structure shown.

How the values were obtained:
[1] = biological target: T1, Monoglyceride lipase (Homo sapiens, UniProt Q99685); test: Inhibition of human MAGL using native substrate by Rapidfire MS assay
T1 sequence (Q99685 whole entry): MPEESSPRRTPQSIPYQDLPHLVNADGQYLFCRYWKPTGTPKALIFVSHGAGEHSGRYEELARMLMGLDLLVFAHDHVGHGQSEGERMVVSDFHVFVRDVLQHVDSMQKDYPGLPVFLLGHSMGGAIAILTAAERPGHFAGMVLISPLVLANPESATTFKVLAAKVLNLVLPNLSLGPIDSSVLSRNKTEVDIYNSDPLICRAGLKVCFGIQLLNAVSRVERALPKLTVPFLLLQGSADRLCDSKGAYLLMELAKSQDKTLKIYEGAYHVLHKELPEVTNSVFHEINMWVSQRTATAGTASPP

[2] = Octanol-water partition coefficient, logD of the compound at pH 7.4 incubated for 1.5 hrs by shake flask based LC-UV/MS analysis; type: physicochemical; details: pH 7.4
Outline: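 CAMDIS shake-flask variant. 10 mM DMSO stock is diluted into 25 mM phosphate pH 7.4 over a 1-octanol-impregnated PVDF membrane and shaken 1.5 h at 21 °C, at two octanol/buffer ratios, in triplicate. Remaining aqueous concentration is read by LC/MS; logD comes from the difference with and without octanol.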

[3] = Aqueous solubility of compound in phosphate buffer at pH 6.5 by HPLC or MS/MS analysis; type: physicochemical; details: phosphate buffer, read-out: solubility
Outline: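 Lyophilization solubility assay (LYSA) starting from a 10 mM DMSO stock. DMSO was removed by centrifugal vacuum evaporation, then 0.05 M phosphate buffer pH 6.5 was added and samples sonicated. Filtrates were analysed by MS/MS and/or HPLC against a 4- to 7-point calibration curve.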

[4] = Plasma protein binding in human assessed as fraction unbound by equilibrium dialysis based LC-MS/MS method; type: ADME, cell-free
Outline: (§1)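 Equilibrium dialysis across a 12–14 kDa cutoff membrane in a Teflon 96-well device. Pooled frozen plasma is adjusted to pH 7.4 and spiked at 1000 nM initial total, against Soerensen buffer pH 7.4. Incubation is 5 h at 37 °C, 5% CO2, with diazepam control in each well. %fu = 100 × buffer/matrix concentration after dialysis; recovery accepted at 80–120%.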

[5] = Free fraction in human plasma incubated for 5 hrs by equilibrium dialysis based LC-MS/MS analysis; type: ADME, cell-free
Outline: as §1

[6] = Half-life in C57BL/6 mouse at 24 mg/kg, ip measured upto 7 hrs by LC-MS/MS analysis; details: in vivo
[7] = Ratio of drug concentration in C57BL/6 mouse CSF to plasma at 24 mg/kg, ip measured upto 7 hrs by LC-MS/MS analysis
[8] = Cmax in C57BL/6 mouse at 5.1 mg/kg, po measured upto 7 hrs by LC-MS/MS analysis; details: in vivo
[9] = Oral bioavailability in C57BL/6 mouse at 5.1 mg/kg measured upto 7 hrs by LC-MS/MS analysis; details: in vivo
[10] = Unbound brain to plasma partition coefficient of compound in C57BL/6 mouse at 24 mg/kg, ip measured upto 7 hrs by LC-MS/MS analysis; details: read-out: K(p,uu,brain)
[11] = AUClast in C57BL/6 mouse at 24 mg/kg, ip measured upto 7 hrs by LC-MS/MS analysis; details: in vivo
[12] = Tmax in C57BL/6 mouse at 24 mg/kg, ip measured upto 7 hrs by LC-MS/MS analysis; details: in vivo
[13] = Volume of distribution at steady state in C57BL/6 mouse at 1.3 mg/kg, iv measured upto 7 hrs by LC-MS/MS analysis; details: in vivo, read-out: Vdss
[14] = Half-life in C57BL/6 mouse at 1.3 mg/kg, iv measured upto 7 hrs by LC-MS/MS analysis; details: in vivo
[15] = Ratio of drug concentration in C57BL/6 mouse brain to plasma at 24 mg/kg, ip measured upto 7 hrs by LC-MS/MS analysis
[16] = Clearance in C57BL/6 mouse at 1.3 mg/kg, iv measured upto 7 hrs by LC-MS/MS analysis; details: in vivo
[17] = AUClast in C57BL/6 mouse at 5.1 mg/kg, po measured upto 7 hrs by LC-MS/MS analysis; details: in vivo
[18] = Tmax in C57BL/6 mouse at 5.1 mg/kg, po measured upto 7 hrs by LC-MS/MS analysis; details: in vivo
[19] = Cmax in C57BL/6 mouse at 24 mg/kg, ip measured upto 7 hrs by LC-MS/MS analysis; details: in vivo

IC50 ([1]; read-out: IC50)	IC50 ([1]; read-out: pIC50 (converted))	logD at 1.5 h [2]	solubility [3]	other results	Compound
2500 nM	2400 nM	3.7	6.9 µg/mL (≈ 15.9 µM)		O=C1CSc2ccc(C(=O)N3CCC(Cc4ccc(C(F)(F)F)cc4)CC3)cc2N1
46 nM	44.7 nM	3.9	15 µg/mL (≈ 35.8 µM)		O=C1COc2ccc(C(=O)N3CCC(Cc4cccc(C(F)(F)F)c4)CC3)cc2N1
1 nM		3.8	< 0.1 µg/mL		O=C1COc2ccc(C(=O)N3CCC(C(c4ccc(F)cc4)c4ccc(F)cc4)CC3)cc2N1
3 nM		3.6	2 µg/mL (≈ 4.88 µM)		O=C1COc2ccc(C(=O)N3CCC(c4c[nH]c5ccc(Cl)cc45)CC3)cc2N1
21 nM		3.8	0.3 µg/mL (≈ 0.732 µM)		O=C1COc2ccc(C(=O)N3CCC(c4c[nH]c5cc(Cl)ccc45)CC3)cc2N1
32 nM	28.8 nM	3.8	4.1 µg/mL (≈ 9.8 µM)	fraction unbound [4]: 0.005; fraction unbound at 5 h [5]: 0.005	O=C1COc2ccc(C(=O)N3CCC(Cc4ccc(C(F)(F)F)cc4)CC3)cc2N1
2200 nM		3.3	114 µg/mL (≈ 268 µM)		O=C1CO[C@@H]2CCN(C(=O)N3CCC(Cc4ccc(C(F)(F)F)cc4)CC3)C[C@@H]2N1
965 nM	912 nM	3.8	2.9 µg/mL (≈ 7.49 µM)		O=C(c1ccc2cn[nH]c2c1)N1CCC(Cc2ccc(C(F)(F)F)cc2)CC1
1 nM	0.437 nM	3.8	< 0.1 µg/mL		O=C1COc2ccc(C(=O)N3CCC(C(c4ccccc4)c4ccccc4)CC3)cc2N1
370 nM	347 nM	3.2	78 µg/mL (≈ 183 µM)		O=C1CO[C@H]2CCN(C(=O)N3CCC(Cc4ccc(C(F)(F)F)cc4)CC3)C[C@@H]2N1 (racemic)
65 nM		3.2	225 µg/mL (≈ 529 µM)	half-life [6]: 174 min; Kp at 7 h [7]: 0.016; Cmax [8]: 896 ng/mL; bioavailability [9]: 127%; Kp uu at 7 h [10]: 0.35; AUC(0-t) at 7 h [11]: 62100 ng·h/mL; Tmax [12]: 1.5 h; Vd [13]: 3 L/kg; half-life [14]: 90 min; Kp at 7 h [15]: 1.7; clearance [16]: 23 mL/min/kg; AUC(0-t) at 7 h [17]: 4560 ng·h/mL; Tmax [18]: 2.7 h; Cmax [19]: 12200 ng/mL	O=C1CO[C@H]2CCN(C(=O)N3CCC(Cc4ccc(C(F)(F)F)cc4)CC3)C[C@H]2N1 (racemic)
569 nM		3.2	377 µg/mL (≈ 921 µM)		O=C1C[C@H]2CCN(C(=O)N3CCC(Cc4ccc(C(F)(F)F)cc4)CC3)C[C@H]2N1
62 nM	57.5 nM	3.3	0.8 µg/mL (≈ 2.17 µM)		O=C1COc2ccc(C(=O)N3CCC(Cc4ccc(F)cc4)CC3)cc2N1
51 nM	49 nM	3.6	36 µg/mL (≈ 97.7 µM)		O=C1COc2ccc(C(=O)N3CCC(Cc4cccc(F)c4)CC3)cc2N1
37 nM		2.9	37 µg/mL (≈ 98.6 µM)		O=C1COc2ccc(C(=O)N3CCC(c4c[nH]c5ccccc45)CC3)cc2N1
75 nM		3.2	1.1 µg/mL (≈ 3.14 µM)		O=C1COc2ccc(C(=O)N3CCC(Cc4ccccc4)CC3)cc2N1
